Measurements as given in ChEMBL document CHEMBL1135883, “A comprehensive study of the active site residues of DT-diaphorase: rational design of benzimidazolediones as DT-diaphorase substrates” (J Med Chem, 2002).

Key:
[1] = target: NAD(P)H dehydrogenase [quinone] 1 (Homo sapiens) (UniProt P15559); experiment: Evaluated for the kinetic parameter (Kcat) using recombinant DT-Diaphorase, value calculated from Lineweaver-Burke plot
Summary of the method: (§1)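 Recombinant human DT-diaphorase (1.4 × 10^-9 M final) with NADH (0.3 mM final) and quinone substrate (1.3 × 10^-6 to 6.7 × 10^-5 M final; 4.0 mM DMSO stock) in 0.05 M Tris pH 7.4. Anaerobic Thunberg cuvettes, argon-purged 20 min, 30 °C. Initial rates from 336 nm absorbance over 10 min. Δε from absorbance before and after complete reduction. kcat and Km from Lineweaver–Burke plot.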

[2] = target: NAD(P)H dehydrogenase [quinone] 1 (Homo sapiens) (UniProt P15559); experiment: Ratio Kcat/Km provides the apparent second-order rate constant of the enzymatic transformation of DT-Diaphorase; summary of the method: as §1
[3] = target: NAD(P)H dehydrogenase [quinone] 1 (Homo sapiens) (UniProt P15559); experiment: The ratio Kcat/Km provides the apparent second-order rate constant of the enzymatic transformation DT-Diaphorase; summary of the method: as §1

Chain of NAD(P)H dehydrogenase [quinone] 1 (Homo sapiens) (P15559 whole entry): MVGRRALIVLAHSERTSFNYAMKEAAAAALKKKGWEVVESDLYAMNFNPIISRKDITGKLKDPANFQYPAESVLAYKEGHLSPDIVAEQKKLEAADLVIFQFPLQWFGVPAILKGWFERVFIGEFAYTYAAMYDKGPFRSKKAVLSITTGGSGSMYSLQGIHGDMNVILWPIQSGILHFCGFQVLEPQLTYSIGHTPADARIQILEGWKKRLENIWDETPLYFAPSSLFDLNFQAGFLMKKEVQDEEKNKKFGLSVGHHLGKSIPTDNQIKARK

| Compound | k cat [1] [s⁻¹] | k cat/Km [2] [M⁻¹ s⁻¹] | k cat/Km [3] [M⁻¹ s⁻¹] |
| --- | --- | --- | --- |
| CC(=O)NC1=C(C)C(=O)c2c(nc3n2CC[C@@H]3OC(C)=O)C1=O | 3.85 | 472000 | – |
| CC1=C(N2CC2)C(=O)c2nc3n(c2C1=O)CCC[C@@H]3N | 2.97 | – | 188000 |
| CC1=C(N2CC2)C(=O)c2nc3n(c2C1=O)CC[C@@H]3NC(=O)N(C)C | 3.96 | 940000 | – |
| CC(=O)N[C@@H]1CCn2c1nc1c2C(=O)C(C)=C(N2CC2)C1=O | 1.47 | – | 920000 |
| CC1=C(N2CC2)C(=O)c2nc3n(c2C1=O)CC[C@@H]3N | 2.64 | 1.39e+06 | – |
| O=C1c2nc3n(c2C(=O)c2c1nc1n2CCCC1)CCCC3 | 3.74 | 1.45e+06 | – |
| COCC(=O)O[C@H]1CCn2c1nc1c2C(=O)C(C)=C(NC(C)=O)C1=O | 1.74 | 69000 | – |
| O=C1c2nc3n(c2C(=O)c2c1nc1n2CCC1)CCC3 | 3.81 | – | 118000 |
| CC1=C(N2CC2)C(=O)c2nc3n(c2C1=O)CC[C@H]3N | 3.26 | 640000 | – |
| CC1=C(N2CC2)C(=O)c2nc3n(c2C1=O)CC[C@H]3NC(N)=O | 2.7 | 890000 | – |
| CC(=O)N[C@H]1CCn2c1nc1c2C(=O)C(C)=C(N2CC2)C1=O | 1.87 | 520000 | – |
| CC1=C(N2CC2)C(=O)c2nc3n(c2C1=O)CCC[C@H]3N | 4.92 | 106000 | – |
| CC1=C(N2CC2)C(=O)c2nc3n(c2C1=O)CC[C@H]3NC(=O)N(C)C | 9.56 | 2.13e+06 | – |
| COCC(=O)O[C@@H]1CCn2c1nc1c2C(=O)C(C)=C(NC(C)=O)C1=O | 4.84 | – | 40000 |
| CC1=C(N2CC2)C(=O)c2nc3n(c2C1=O)CC[C@@H]3NC(N)=O | 2.4 | – | 1.2e+06 |
| CC(=O)NC1=C(C)C(=O)c2c(nc3n2CC[C@H]3OC(C)=O)C1=O | 3.81 | 154000 | – |
